According to ChEMBL document CHEMBL4689842, “EUbOPEN Chemogenomics Library wave 1” (2021):

Tested on: U2OS
Test: Multiplex assay against U2OS
Assay type: toxicity, cell-based
Details: human
In short: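 Live cells carried four stains from seeding: Hoechst33342, BioTracker Green Microtubule Cytoskeleton Dye, MitoTracker Red and Annexin V Alexa Fluor 680. They were imaged on a CQ1 microscope at 37°C and 5% CO2 after compound addition. Using CellPathfinder machine-learning gating, cells were split into Hoechst high-intensity objects or normal cells, normal cells into healthy, pyknosed or fragmented nuclei, and pyknosed cells into mitotic or apoptotic; tubulin, mitochondrial-mass and membrane-permeability phenotypes are per cents of healthy-nucleus cells.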

[1] = 12 h, 1 µM, compound concentration 1 uM, replicate 1
[2] = 12 h, 1 µM, compound concentration 1 uM, replicate 2
[3] = 12 h, 10 µM, compound concentration 10 uM, replicate 1
[4] = 12 h, 10 µM, compound concentration 10 uM, replicate 2
[5] = 24 h, 1 µM, compound concentration 1 uM, replicate 1
[6] = 24 h, 1 µM, compound concentration 1 uM, replicate 2
[7] = 24 h, 10 µM, compound concentration 10 uM, replicate 1
[8] = 24 h, 10 µM, compound concentration 10 uM, replicate 2
[9] = 48 h, 1 µM, compound concentration 1 uM, replicate 1
[10] = 48 h, 1 µM, compound concentration 1 uM, replicate 2
[11] = 48 h, 10 µM, compound concentration 10 uM, replicate 1
[12] = 48 h, 10 µM, compound concentration 10 uM, replicate 2

## CNC(=O)c1cc(Oc2ccc(NC(=O)Nc3cc(C(C)(C)C)nn3-c3ccc4ncccc4c3)c(F)c2)ccn1 [REBASTINIB]
[1]
  Population Apoptotic (%): 46%
  Population Fragmented Nuclei (%): 3%
  Population Healthy Nuclei (%): 88%
  Population Hoechst High Intensity Objects (%): 3%
  Population Membrane Permeable-Phenotype (%): 16%
  Population Mitochondria Different-Phenotype (%): 15%
  Population Mitotic Cells (%): 53%
  Population Normal (%): 96%
  Population Pyknosed Nuclei (%): 7%
  Population Tubulin-Different-Phenotype (%): 13%
  Total Cell Count: 164
[2]
  Population Apoptotic (%): 0%
  Population Fragmented Nuclei (%): 10%
  Population Healthy Nuclei (%): 87%
  Population Hoechst High Intensity Objects (%): 7%
  Population Membrane Permeable-Phenotype (%): 17%
  Population Mitochondria Different-Phenotype (%): 31%
  Population Mitotic Cells (%): 100%
  Population Normal (%): 92%
  Population Pyknosed Nuclei (%): 1%
  Population Tubulin-Different-Phenotype (%): 35%
  Total Cell Count: 113
[3]
  Population Apoptotic (%): 50%
  Population Fragmented Nuclei (%): 16%
  Population Healthy Nuclei (%): 63%
  Population Hoechst High Intensity Objects (%): 6%
  Population Membrane Permeable-Phenotype (%): 30%
  Population Mitochondria Different-Phenotype (%): 54%
  Population Mitotic Cells (%): 50%
  Population Normal (%): 93%
  Population Pyknosed Nuclei (%): 20%
  Population Tubulin-Different-Phenotype (%): 96%
  Total Cell Count: 196
[4]
  Population Apoptotic (%): 46%
  Population Fragmented Nuclei (%): 8%
  Population Healthy Nuclei (%): 72%
  Population Hoechst High Intensity Objects (%): 11%
  Population Membrane Permeable-Phenotype (%): 18%
  Population Mitochondria Different-Phenotype (%): 52%
  Population Mitotic Cells (%): 53%
  Population Normal (%): 88%
  Population Pyknosed Nuclei (%): 18%
  Population Tubulin-Different-Phenotype (%): 98%
  Total Cell Count: 111
[5]
  Population Apoptotic (%): 25%
  Population Fragmented Nuclei (%): 6%
  Population Healthy Nuclei (%): 84%
  Population Hoechst High Intensity Objects (%): 2%
  Population Membrane Permeable-Phenotype (%): 12%
  Population Mitochondria Different-Phenotype (%): 28%
  Population Mitotic Cells (%): 75%
  Population Normal (%): 97%
  Population Pyknosed Nuclei (%): 9%
  Population Tubulin-Different-Phenotype (%): 13%
  Total Cell Count: 218
[6]
  Population Apoptotic (%): 44%
  Population Fragmented Nuclei (%): 13%
  Population Healthy Nuclei (%): 79%
  Population Hoechst High Intensity Objects (%): 13%
  Population Membrane Permeable-Phenotype (%): 14%
  Population Mitochondria Different-Phenotype (%): 26%
  Population Mitotic Cells (%): 55%
  Population Normal (%): 86%
  Population Pyknosed Nuclei (%): 7%
  Population Tubulin-Different-Phenotype (%): 35%
  Total Cell Count: 126
[7]
  Population Apoptotic (%): 75%
  Population Fragmented Nuclei (%): 17%
  Population Healthy Nuclei (%): 50%
  Population Hoechst High Intensity Objects (%): 18%
  Population Membrane Permeable-Phenotype (%): 33%
  Population Mitochondria Different-Phenotype (%): 91%
  Population Mitotic Cells (%): 24%
  Population Normal (%): 81%
  Population Pyknosed Nuclei (%): 31%
  Population Tubulin-Different-Phenotype (%): 94%
  Total Cell Count: 227
[8]
  Population Apoptotic (%): 64%
  Population Fragmented Nuclei (%): 15%
  Population Healthy Nuclei (%): 59%
  Population Hoechst High Intensity Objects (%): 17%
  Population Membrane Permeable-Phenotype (%): 30%
  Population Mitochondria Different-Phenotype (%): 87%
  Population Mitotic Cells (%): 35%
  Population Normal (%): 82%
  Population Pyknosed Nuclei (%): 25%
  Population Tubulin-Different-Phenotype (%): 97%
  Total Cell Count: 141

## CC(C)N1CCC(C)(C)c2cc(C#Cc3ccc(C(=O)O)cc3)ccc21
[1]
  Population Apoptotic (%): 30%
  Population Healthy Nuclei (%): 74%
  Population Hoechst High Intensity Objects (%): 12%
  Population Membrane Permeable-Phenotype (%): 3%
  Population Mitochondria Different-Phenotype (%): 4%
  Population Mitotic Cells (%): 70%
  Population Normal (%): 88%
  Population Pyknosed Nuclei (%): 9%
  Population Tubulin-Different-Phenotype (%): 21%
  Total Cell Count: 125
[2]
  Population Apoptotic (%): 20%
  Population Fragmented Nuclei (%): 16%
  Population Healthy Nuclei (%): 75%
  Population Hoechst High Intensity Objects (%): 13%
  Population Membrane Permeable-Phenotype (%): 6%
  Population Mitochondria Different-Phenotype (%): 15%
  Population Mitotic Cells (%): 80%
  Population Normal (%): 86%
  Population Pyknosed Nuclei (%): 8%
  Population Tubulin-Different-Phenotype (%): 20%
  Total Cell Count: 69
[3]
  Population Apoptotic (%): 60%
  Population Fragmented Nuclei (%): 52%
  Population Healthy Nuclei (%): 43%
  Population Hoechst High Intensity Objects (%): 54%
  Population Membrane Permeable-Phenotype (%): 8%
  Population Mitochondria Different-Phenotype (%): 8%
  Population Mitotic Cells (%): 40%
  Population Normal (%): 45%
  Population Pyknosed Nuclei (%): 4%
  Population Tubulin-Different-Phenotype (%): 13%
  Total Cell Count: 542
[4]
  Population Apoptotic (%): 0%
  Population Fragmented Nuclei (%): 55%
  Population Healthy Nuclei (%): 44%
  Population Hoechst High Intensity Objects (%): 71%
  Population Membrane Permeable-Phenotype (%): 4%
  Population Mitochondria Different-Phenotype (%): 14%
  Population Mitotic Cells (%): 0%
  Population Normal (%): 28%
  Population Pyknosed Nuclei (%): 0%
  Population Tubulin-Different-Phenotype (%): 28%
  Total Cell Count: 327
[5]
  Population Apoptotic (%): 54%
  Population Fragmented Nuclei (%): 11%
  Population Healthy Nuclei (%): 80%
  Population Hoechst High Intensity Objects (%): 7%
  Population Membrane Permeable-Phenotype (%): 1%
  Population Mitochondria Different-Phenotype (%): 5%
  Population Mitotic Cells (%): 45%
  Population Normal (%): 92%
  Population Pyknosed Nuclei (%): 7%
  Population Tubulin-Different-Phenotype (%): 12%
  Total Cell Count: 156
[6]
  Population Apoptotic (%): 50%
  Population Fragmented Nuclei (%): 18%
  Population Healthy Nuclei (%): 76%
  Population Hoechst High Intensity Objects (%): 4%
  Population Membrane Permeable-Phenotype (%): 3%
  Population Mitochondria Different-Phenotype (%): 10%
  Population Mitotic Cells (%): 50%
  Population Normal (%): 95%
  Population Pyknosed Nuclei (%): 5%
  Population Tubulin-Different-Phenotype (%): 18%
  Total Cell Count: 81
[7]
  Population Apoptotic (%): 70%
  Population Fragmented Nuclei (%): 47%
  Population Healthy Nuclei (%): 49%
  Population Hoechst High Intensity Objects (%): 48%
  Population Membrane Permeable-Phenotype (%): 4%
  Population Mitochondria Different-Phenotype (%): 6%
  Population Mitotic Cells (%): 30%
  Population Normal (%): 51%
  Population Pyknosed Nuclei (%): 3%
  Population Tubulin-Different-Phenotype (%): 14%
  Total Cell Count: 566
[8]
  Population Apoptotic (%): 100%
  Population Fragmented Nuclei (%): 49%
  Population Healthy Nuclei (%): 47%
  Population Hoechst High Intensity Objects (%): 66%
  Population Membrane Permeable-Phenotype (%): 3%
  Population Mitochondria Different-Phenotype (%): 3%
  Population Mitotic Cells (%): 0%
  Population Normal (%): 33%
  Population Pyknosed Nuclei (%): 2%
  Population Tubulin-Different-Phenotype (%): 26%
  Total Cell Count: 352
[9]
  Population Apoptotic (%): 25%
  Population Fragmented Nuclei (%): 6%
  Population Healthy Nuclei (%): 90%
  Population Membrane Permeable-Phenotype (%): 3%
  Population Mitochondria Different-Phenotype (%): 5%
  Population Mitotic Cells (%): 75%
  Population Pyknosed Nuclei (%): 3%
  Population Tubulin-Different-Phenotype (%): 17%
  Total Cell Count: 245
[10]
  Population Apoptotic (%): 33%
  Population Fragmented Nuclei (%): 14%
  Population Healthy Nuclei (%): 83%
  Population Hoechst High Intensity Objects (%): 6%
  Population Membrane Permeable-Phenotype (%): 4%
  Population Mitochondria Different-Phenotype (%): 9%
  Population Mitotic Cells (%): 66%
  Population Normal (%): 93%
  Population Pyknosed Nuclei (%): 2%
  Population Tubulin-Different-Phenotype (%): 20%
  Total Cell Count: 122
[11]
  Population Apoptotic (%): 30%
  Population Fragmented Nuclei (%): 38%
  Population Healthy Nuclei (%): 57%
  Population Hoechst High Intensity Objects (%): 38%
  Population Membrane Permeable-Phenotype (%): 1%
  Population Mitochondria Different-Phenotype (%): 10%
  Population Mitotic Cells (%): 69%
  Population Normal (%): 61%
  Population Pyknosed Nuclei (%): 3%
  Population Tubulin-Different-Phenotype (%): 12%
  Total Cell Count: 653
[12]
  Population Apoptotic (%): 100%
  Population Fragmented Nuclei (%): 44%
  Population Healthy Nuclei (%): 55%
  Population Hoechst High Intensity Objects (%): 57%
  Population Membrane Permeable-Phenotype (%): 2%
  Population Mitochondria Different-Phenotype (%): 8%
  Population Mitotic Cells (%): 0%
  Population Normal (%): 42%
  Population Pyknosed Nuclei (%): 0%
  Population Tubulin-Different-Phenotype (%): 28%
  Total Cell Count: 411
